Laboratory results from ChEMBL document CHEMBL1127691, “Discovery, synthesis, and bioactivity of bis(heteroaryl)piperazines. 1. A novel class of non-nucleoside HIV-1 reverse transcriptase inhibitors” (J Med Chem, 1994).
pEC50: −log10 of the molar value.

Experiments:
[1] = (§1) Effective antiviral dose required to block the spread of HIV-1D34 infection in human peripheral blood mononuclear cells; assay type: functional; conditions: read-out: ED50 (the source's name)
In short: (§2)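 PBMC (1 × 10^6 cells) infected with HIV-1 D34 inoculum containing 1 ng p24, cultured at 37 °C in 5% CO2. Replication read as supernatant p24 at day 4. ED50 = 50% effective antiviral dose, estimated in some cases.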

[2] = Tested for the drug concentration required to decrease […] infected human peripheral blood mononuclear cell viability compared to uninfected controls; assay type: functional
In short: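 Uninfected and HIV-1 D34-infected PBMC at 37 °C, 5% CO2. Viability taken from mitogen-stimulated cell proliferation. CC50 is the concentration lowering viability relative to uninfected controls; mostly estimated.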

[3] = target: Human immunodeficiency virus type 1 reverse transcriptase (Human immunodeficiency virus 1) (UniProt Q72547); assay: In vitro inhibitory activity against HIV-1 reverse transcriptase at 100 uM
In short: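 Recombinant HIV-1 RT (p51/p66 heterodimer, 90–95% pure, 0.0274 μM) with poly(rA) 10 μg/mL and (dT)10 primer 5 μg/mL; 8 μM α-35S-dTTP, 50 mM Tris-HCl pH 8.3, 10 mM MgCl2, 60 mM NaCl, 20 mM DTT, 0.05% NP-40. 37 °C, 15 min; TCA-precipitated label counted on filters. Percent inhibition at 100 μM, mean of at least two determinations.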

[4] = system: Human immunodeficiency virus 1; assay: as §1; assay type: functional; conditions: read-out: ED50 (the source's name); in short: as §2
[5] = system: MT2; assay: Tested for the drug concentration required to decrease HIV-1IIIb infected MT-2 cell viability compared to uninfected controls; assay type: functional; conditions: Homo sapiens
In short: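 MT-2 cells with HIV-1 IIIb (MOI 0.001), 4-day culture. Viability by trypan blue exclusion. CC50 is the concentration lowering viability relative to uninfected controls; mostly estimated.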

[6] = system: MT2; assay: Effective antiviral dose required to block the spread of HIV-1 IIIb infection in MT-2 cells by monitoring the formation of syncytia.; assay type: functional; conditions: Homo sapiens, read-out: ED50 (the source's name)
In short: (§3)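 MT-2 cells infected with HIV-1 IIIb at MOI 0.001, held at 37 °C in 5% CO2. Syncytium formation scored 4 days post-infection, at peak cytopathic effect. ED50 is the dose giving 50% reduction in syncytia; some values were estimated, and ">" means 50% was not reached at the top concentration.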

[7] = Selective index is the ratio of inhibitory concentrations of cellular DNA polymerase alpha to HIV-1 reverse transcriptase
In short: (§4)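 Index = IC50 for cellular DNA polymerase α or δ divided by IC50 for HIV-1 RT. RT IC50 measured with recombinant RT and poly(rA):oligo(dT)10 template:primer.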

[8] = Selective index is the ratio of inhibitory concentrations of cellular DNA polymerase delta to HIV-1 reverse transcriptase; in short: as §4
[9] = system: MT2; assay: Effective antiviral dose required to block the spread of HIV-1 IIIb infection in MT-2 cells by monitoring the formation of syncytia; assay type: functional; conditions: Homo sapiens, read-out: ED50 (the source's name); in short: as §3

SMILES | pEC50 [1] | inhibition [3] [%] | pEC50 [4] | pEC50 [6] | Selectivity index [7] | Selectivity index [8] | pEC50 [9] | CC50 [2] [nM] | CC50 [5] [nM]
CCNc1cccnc1N1CCN(Cc2cc(C)c(OC)c(C)c2)CC1 |  | 73 | 6.00 | 5.70 | 30 | > 60 |  | > 10000 | 15000
CCNc1cccnc1N1CCN(C(=O)c2cc3ccccc3[nH]2)CC1 |  |  | 8.00 |  | 1500 | 2800 | 6.52 | > 10000 | > 30000
CC(C)Nc1cccnc1N1CCN(C(=O)c2cc3cc(F)ccc3[nH]2)CC1 |  | 96 | 8.52 |  | 810 | 10000 | 6.52 |  | > 26000
CCNc1cccnc1N1CCN(C(=O)c2cc3cc(OC)ccc3[nH]2)CC1.CS(=O)(=O)O [ATEVIRDINE SULPHATE] |  | 92 | 9.00 |  | 200 | 1500 | > 6.70 |  | > 20000

Continued, in another order:

pEC50 [1] | inhibition [3] [%] | pEC50 [4] | pEC50 [6] | Selectivity index [7] | Selectivity index [8] | pEC50 [9] | SMILES | CC50 [2] [nM] | CC50 [5] [nM]
< 6.00 | 21 |  |  |  |  |  | CCNc1ccccc1N1CCN(C(=O)c2cc(C)c(OC)c(C)c2)CC1 | ~10000 | 
 | 96 | 9.00 |  | 1100 | 10000 | 6.52 | CC(C)Nc1cccnc1N1CCN(C(=O)c2cc3ccccc3[nH]2)CC1 | > 10000 | > 27000
 | 89 | 8.00 |  | 225 | 2500 | 6.70 | CC(C)(C)Nc1cccnc1N1CCN(C(=O)c2cc3ccccc3[nH]2)CC1 | 10000 | > 2400
